The values below come from ChEMBL document CHEMBL1123096, “Alpha-adrenoreceptor reagents. 3. Synthesis of some 2-substituted 1,4-benzodioxans as selective presynaptic alpha 2-adrenoreceptor antagonists” (J Med Chem, 1985).

By pA2 is commonly meant a measure of antagonist potency on a negative log scale.

Experiment [1] addresses T1, Adrenergic receptor alpha-2 (Rattus norvegicus) (UniProt P22086+P19328+P22909). The experiment is described as follows: Alpha-2 adrenergic receptor antagonist activity compared to idazoxan. It is filed as functional. In outline: (§1)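 Vas deferens from rat or mouse; the mouse tissue was in Mg-free Krebs at 30 °C under 0.5 g tension, stimulated at 0.1 Hz, 3 ms, 100–140 V, giving a twitch of about 100 mg. […] Standard curves were run before and after the test curve.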

In experiment [2] the target is T2, Adrenergic receptor alpha-2 (Rattus norvegicus, UniProt P22086+P19328+P22909).
T2 sequence (P22086 whole entry): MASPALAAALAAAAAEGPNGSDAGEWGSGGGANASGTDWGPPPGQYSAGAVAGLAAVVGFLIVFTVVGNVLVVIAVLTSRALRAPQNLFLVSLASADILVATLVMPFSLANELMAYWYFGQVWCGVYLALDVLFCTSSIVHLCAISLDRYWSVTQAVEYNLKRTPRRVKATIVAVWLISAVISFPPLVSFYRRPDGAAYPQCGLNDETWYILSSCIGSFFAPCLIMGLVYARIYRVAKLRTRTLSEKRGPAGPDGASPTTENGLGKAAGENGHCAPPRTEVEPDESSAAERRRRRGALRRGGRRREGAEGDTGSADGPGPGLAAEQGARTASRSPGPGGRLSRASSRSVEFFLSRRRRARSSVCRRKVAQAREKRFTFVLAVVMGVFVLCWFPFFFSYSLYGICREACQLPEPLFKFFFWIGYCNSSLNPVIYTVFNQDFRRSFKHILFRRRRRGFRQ
T2 sequence (P19328 whole entry): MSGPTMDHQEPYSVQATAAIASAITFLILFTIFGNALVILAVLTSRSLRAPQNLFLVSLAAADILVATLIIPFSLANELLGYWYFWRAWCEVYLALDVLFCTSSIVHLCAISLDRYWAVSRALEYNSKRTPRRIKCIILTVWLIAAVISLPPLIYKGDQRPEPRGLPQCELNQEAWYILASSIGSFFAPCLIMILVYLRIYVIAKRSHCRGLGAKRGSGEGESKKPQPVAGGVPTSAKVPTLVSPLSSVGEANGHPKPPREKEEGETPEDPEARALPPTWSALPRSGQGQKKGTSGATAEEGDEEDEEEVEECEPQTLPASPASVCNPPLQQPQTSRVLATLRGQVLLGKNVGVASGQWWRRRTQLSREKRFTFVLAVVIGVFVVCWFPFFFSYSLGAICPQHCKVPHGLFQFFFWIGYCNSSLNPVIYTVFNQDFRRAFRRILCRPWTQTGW
T2 sequence (P22909 whole entry): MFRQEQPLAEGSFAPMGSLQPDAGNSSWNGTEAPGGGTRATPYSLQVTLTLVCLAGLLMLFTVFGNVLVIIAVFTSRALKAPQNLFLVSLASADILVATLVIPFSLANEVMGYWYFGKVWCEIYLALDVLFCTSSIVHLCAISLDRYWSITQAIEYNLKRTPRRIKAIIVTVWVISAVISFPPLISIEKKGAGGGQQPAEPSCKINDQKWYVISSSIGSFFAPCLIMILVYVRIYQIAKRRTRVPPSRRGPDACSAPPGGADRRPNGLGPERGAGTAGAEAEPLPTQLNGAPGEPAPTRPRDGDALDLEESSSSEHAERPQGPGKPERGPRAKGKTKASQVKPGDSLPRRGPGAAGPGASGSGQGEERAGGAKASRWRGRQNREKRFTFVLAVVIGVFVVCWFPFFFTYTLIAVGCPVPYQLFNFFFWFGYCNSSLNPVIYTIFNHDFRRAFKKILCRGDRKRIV
In words: Alpha-2 adrenergic receptor antagonist activity in a rat vas deferens assay. Values ranges from 7.77-8.21. It is filed as functional, tissue-based.

Experiment [3] has as its target T1, Adrenergic receptor alpha-2 (Rattus norvegicus). In words: Presynaptic antagonist activity towards alpha-2 adrenergic receptor. It is filed as functional. The procedure, abridged: as §1
In experiment [4] the target is T3, Adrenergic receptor alpha-1 (Rattus norvegicus) (UniProt P15823+P23944+P43140). In words: post-synaptic antagonist activity towards alpha-1 adrenergic receptor was determined. Concentration giving a dose response to phenylephrine (idazoxan=1) was reported. It is filed as functional. The procedure, abridged: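 Rat anococcygeus, postsynaptic α1 antagonism. At least five phenylephrine concentration–response curves were run alone, then at least four with the antagonist present.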

The target in experiment [5] is T3, Adrenergic receptor alpha-1 (Rattus norvegicus). In words: Alpha-1 adrenergic receptor antagonist activity relative to idazoxan. It is filed as functional. In outline: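 The agonist was phenylephrine, tested on isolated rat anococcygeus under 0.5 g initial tension. At least five phenylephrine dose-response curves were run alone, then at least four in the presence of the analogue.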

For experiment [6], the target named is T4, Adrenergic receptor alpha-1 (Rattus norvegicus, UniProt P15823+P23944+P43140).
T4 sequence (P15823 whole entry): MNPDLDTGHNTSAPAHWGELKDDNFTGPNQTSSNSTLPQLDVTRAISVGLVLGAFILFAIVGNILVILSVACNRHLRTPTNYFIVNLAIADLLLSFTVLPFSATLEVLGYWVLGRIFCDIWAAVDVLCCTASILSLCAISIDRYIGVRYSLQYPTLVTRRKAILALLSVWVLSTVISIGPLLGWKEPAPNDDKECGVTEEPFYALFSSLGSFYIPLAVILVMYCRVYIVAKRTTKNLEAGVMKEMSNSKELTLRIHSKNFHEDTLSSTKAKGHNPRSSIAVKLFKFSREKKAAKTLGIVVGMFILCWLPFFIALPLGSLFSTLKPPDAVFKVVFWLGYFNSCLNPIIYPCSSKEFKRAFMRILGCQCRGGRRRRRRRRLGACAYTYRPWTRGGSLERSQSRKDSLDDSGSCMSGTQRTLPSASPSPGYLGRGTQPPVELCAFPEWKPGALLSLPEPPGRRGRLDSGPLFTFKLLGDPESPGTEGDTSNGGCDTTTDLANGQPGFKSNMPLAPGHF
T4 sequence (P23944 whole entry): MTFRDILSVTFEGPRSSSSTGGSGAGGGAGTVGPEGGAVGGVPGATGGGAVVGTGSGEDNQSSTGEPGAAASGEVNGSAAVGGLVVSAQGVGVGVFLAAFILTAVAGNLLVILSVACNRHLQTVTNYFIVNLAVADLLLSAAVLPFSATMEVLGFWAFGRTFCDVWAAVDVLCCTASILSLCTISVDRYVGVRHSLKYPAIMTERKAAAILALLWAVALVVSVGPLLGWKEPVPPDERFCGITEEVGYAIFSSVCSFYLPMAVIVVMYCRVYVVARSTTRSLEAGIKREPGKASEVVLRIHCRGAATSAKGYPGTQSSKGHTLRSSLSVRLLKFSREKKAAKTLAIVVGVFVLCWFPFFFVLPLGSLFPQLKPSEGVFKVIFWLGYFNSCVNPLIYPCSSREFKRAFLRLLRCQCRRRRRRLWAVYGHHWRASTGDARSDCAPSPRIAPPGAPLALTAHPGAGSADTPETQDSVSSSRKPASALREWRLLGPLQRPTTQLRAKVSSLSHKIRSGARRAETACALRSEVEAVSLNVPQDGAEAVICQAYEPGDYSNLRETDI
T4 sequence (P43140 whole entry): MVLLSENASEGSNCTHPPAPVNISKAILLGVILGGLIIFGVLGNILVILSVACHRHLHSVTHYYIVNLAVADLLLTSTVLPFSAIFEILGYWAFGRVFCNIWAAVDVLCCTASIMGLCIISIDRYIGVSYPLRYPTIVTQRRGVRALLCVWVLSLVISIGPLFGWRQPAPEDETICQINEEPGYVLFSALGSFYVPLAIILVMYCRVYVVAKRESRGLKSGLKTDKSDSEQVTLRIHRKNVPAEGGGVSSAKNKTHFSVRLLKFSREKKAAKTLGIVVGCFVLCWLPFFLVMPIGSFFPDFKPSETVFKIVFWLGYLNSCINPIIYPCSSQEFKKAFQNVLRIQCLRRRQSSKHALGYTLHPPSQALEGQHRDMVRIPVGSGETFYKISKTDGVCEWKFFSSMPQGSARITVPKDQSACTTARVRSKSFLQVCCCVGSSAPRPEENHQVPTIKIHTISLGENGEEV
The experiment is described as follows: Alpha-1 adrenergic receptor activity in a rat anococcygeus. Values ranges from 5.49-6.90.

Experiment [7] deals with Adrenergic receptor alpha (Rattus norvegicus) (UniProt P15823+P23944+P43140+P22086+P19328+P22909). The experiment is described as follows: Selectivity as ratio […] against alpha-2 receptor to that of alpha-1 receptor. It is filed as protein assay.
Experiment [8] has as its target T3, Adrenergic receptor alpha-1 (Rattus norvegicus). The experiment is described as follows: Alpha-1 adrenergic receptor binding activity relative to idazoxan. It is filed as protein assay.
The target in experiment [9] is T4, Adrenergic receptor alpha-1. In words: Alpha-1 adrenergic receptor antagonist activity in a rat anococcygeus. Values ranges from 6.29-6.54. It is filed as functional.
For experiment [10], the target named is T2, Adrenergic receptor alpha-2. The experiment is described as follows: Alpha-2 adrenergic receptor antagonist activity in a rat vas deferens assay. Values ranges from 8.37-9.10. It is filed as functional. In outline: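 pA2 at presynaptic α2-adrenoreceptors in field-stimulated rat vas deferens. Tissue was held in Krebs solution (NaCl 118 mM, KCl 4.7 mM, CaCl2 2.5 mM, KH2PO4 1.2 mM, MgSO4 0.6 mM, NaHCO3 25 mM, dextrose 11.1 mM) gassed with 95% O2/5% CO2 at 30 °C. Stimulation was 3-ms pulses, 40 V, 0.1 Hz, with contractions recorded isometrically. Twitches were inhibited by clonidine (110 nM).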

`C1=C(C2(C3=NCCN3)COc3ccccc3O2)CC1.Cl` (centres undefined): the Relative potency in experiment [1] and in experiment [5] was 0.3 throughout. The results for the pA2 in experiment [2] and in experiment [6] were 8.21 and 6.9, respectively. Also, the potency relative to idazoxan in [3] was 0.3. In [4], this compound displayed a Postsynaptic antagonist of 0.13. In experiment [7], the Ratio was found to be 2.3.
For the compound `c1ccc(COC2(C3=NCCN3)COc3ccccc3O2)cc1` (centres undefined), the Relative potency in experiment [1] is 1.5; in experiment [8], 1.2. In experiment [3], this compound had a potency relative to idazoxan of 2. In addition, in experiment [4], the Postsynaptic antagonist was 3. Moreover, the pA2 came to 6.39 in experiment [9] and 8.68 in experiment [10]. Further, in experiment [7], the Ratio came to 0.7.
